Structures can show the parent of a compound that is named as a salt.
How the values were obtained:
[1] = tested on: bacterial IspE kinase; conditions: cited from earlier work
[2] = ref PubChem database; cited from earlier work
[3] = target: T1, aerobactin synthetase IucA (Klebsiella pneumoniae, UniProt A0A1A9TA96); type: biochemical, hypervirulent K. pneumoniae hvKP1; conditions: for effect of increasing IucA concentration on apparent potency: 20, 200, or 2,000 nM IucA; for effect of increasing IucA concentration on apparent potency / effect of 1 h pre-incubation with IucA on apparent potency: MG assay; for effect of 1 h pre-incubation with IucA on apparent potency: compared to reactions without pre-incubation; for inhibition of IucA in pilot screen and follow-up: pilot screen of 4,400 bioactives, enzyme-initiated protocol
[4] = target: T1, aerobactin synthetase IucA; test: Orthogonal luminescence; type: biochemical, hypervirulent K. pneumoniae hvKP1; conditions: 30 min pre-incubation, substrate-initiated
[5] = tested on: human RAD51 recombinase; conditions: cited from earlier work
[6] = tested on: RecA; conditions: cited from earlier work
[7] = tested on: IucA; conditions: read-out: KM for IucA; cited from earlier work
[8] = tested on: IucA; test: Fluorescence-based thermal shift assay; type: binding, hypervirulent K. pneumoniae hvKP1; conditions: substrates ATP (1.5 mM) and citrate (1.5 mM)
Outline: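 Purified IucA (10 μg per sample) with 5× SYPRO Orange, in the more concentrated buffer used for substrate runs: 50 mM HEPES, 150 mM NaCl, 0.2 mM TCEP, pH 7.5. ATP and citrate were each at 1.5 mM. Samples were heated from 25 to 99 °C over 45 min in a real-time PCR instrument, reading fluorescence (ex 545/em 568 nm) every 0.5 °C. TM was taken as the maximum of the first derivative of the melt curve.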

SMILES: COc1ccc(-n2c(-c3cccnc3)nc3ccccc3c2=O)cc1 [CB04]
- inhibition of IspE kinase [1]: potent inhibitors

SMILES: CC1=NN(c2nc(-c3ccc(Cl)cc3)cs2)C(=O)/C1=C\c1ccc2c(c1)OCO2 [CB02]
- reported active in unique PubChem bioassays [2]: 2 out of 8
- effect of increasing IucA concentration on apparent potency [3]: apparent potency was reduced
- effect of 1 h pre-incubation with IucA on apparent potency [3]: increased apparent potency
- dose-dependent activity, primary substrate-initiated MG assay ([3]; purchased compounds, substrate-initiated protocol): highest potency
- dose-dependent activity, secondary luminescence assay [4]: most potent dose-dependent activity

SMILES: O=C([O-])c1ccccc1-c1c2cc(Br)c(=O)cc-2oc2[c]([Hg+])c([O-])c(Br)cc12.[Na+].[Na+].[OH-] [Merbromin, reference compound]
- inhibition of IucA in pilot screen and follow-up [3]: identified in the initial screen

SMILES: O=c1c2ccccc2[se]n1-c1ccccc1 [Ebselen, reference compound]
- inhibition of IucA in pilot screen and follow-up [3]: identified as an inhibitor

SMILES: O=c1c2ccccc2nc(/C=C/c2cccnc2)n1Cc1ccccc1 [CB06]
- inhibition of human RAD51 recombinase [5]: inhibitor
- inhibition of E. coli RecA [6]: did not inhibit
- effect of increasing IucA concentration on apparent potency [3]: apparent potency was reduced
- effect of 1 h pre-incubation with IucA on apparent potency [3]: increased apparent potency

SMILES: O=c1c2ccccc2nc(-c2cccnc2)n1-c1ccc(Br)cc1 [CB05]
- inhibition of IspE kinase [1]: potent inhibitors

SMILES: C[CH2][Hg][S]c1ccccc1C(=O)[O-].[Na+] [thiomersal, reference compound]
- inhibition of IucA in pilot screen and follow-up [3]: identified in the initial screen

SMILES: CC(=O)[O][Hg][c]1ccccc1 [phenylmercuric acetate, reference compound]
- inhibition of IucA in pilot screen and follow-up [3]: identified in the initial screen

SMILES: O=C(O)c1cc[c]([Hg][Cl])cc1 [4-chloromercuribenzoic acid, reference compound]
- inhibition of IucA in pilot screen and follow-up [3]: identified in the initial screen

SMILES: O=C(O)CC(O)(CC(=O)O)C(=O)O [citrate, sodium citrate tribasic dihydrate]
- Km [7]: 180 ± 30 µM

SMILES: Nc1ncnc2c1ncn2[C@@H]1O[C@H](COP(=O)(O)OP(=O)([O-])OP(=O)([O-])O)[C@@H](O)[C@H]1O.[Na+].[Na+] [ATP, adenosine triphosphate disodium salt hydrate]
- Km [7]: 130 ± 30 µM
- shift in the melting temperature (TM) of IucA [8]: +2–5 °C
